Results published in ChEMBL document CHEMBL5653631, “A Potent and Selective ULK1 Inhibitor Suppresses Autophagy and Sensitizes Cancer Cells to Nutrient Stress” (iScience, 2018).
Blank lines part the entries; values can stand above or below the compound they belong to.

Tests used:
[1] = target: Ephrin type-A receptor 5 (Homo sapiens) (UniProt P54756); assay: Inhibition of human recombinant EphA5 at 500 nM related to control ULK1
[2] = target: T1, Muscle, skeletal receptor tyrosine-protein kinase (Homo sapiens) (UniProt O15146); assay: Inhibition of human recombinant MUSK at 15 nM in presence of ATP by radiometric assay relative to control
T1 sequence (whole entry): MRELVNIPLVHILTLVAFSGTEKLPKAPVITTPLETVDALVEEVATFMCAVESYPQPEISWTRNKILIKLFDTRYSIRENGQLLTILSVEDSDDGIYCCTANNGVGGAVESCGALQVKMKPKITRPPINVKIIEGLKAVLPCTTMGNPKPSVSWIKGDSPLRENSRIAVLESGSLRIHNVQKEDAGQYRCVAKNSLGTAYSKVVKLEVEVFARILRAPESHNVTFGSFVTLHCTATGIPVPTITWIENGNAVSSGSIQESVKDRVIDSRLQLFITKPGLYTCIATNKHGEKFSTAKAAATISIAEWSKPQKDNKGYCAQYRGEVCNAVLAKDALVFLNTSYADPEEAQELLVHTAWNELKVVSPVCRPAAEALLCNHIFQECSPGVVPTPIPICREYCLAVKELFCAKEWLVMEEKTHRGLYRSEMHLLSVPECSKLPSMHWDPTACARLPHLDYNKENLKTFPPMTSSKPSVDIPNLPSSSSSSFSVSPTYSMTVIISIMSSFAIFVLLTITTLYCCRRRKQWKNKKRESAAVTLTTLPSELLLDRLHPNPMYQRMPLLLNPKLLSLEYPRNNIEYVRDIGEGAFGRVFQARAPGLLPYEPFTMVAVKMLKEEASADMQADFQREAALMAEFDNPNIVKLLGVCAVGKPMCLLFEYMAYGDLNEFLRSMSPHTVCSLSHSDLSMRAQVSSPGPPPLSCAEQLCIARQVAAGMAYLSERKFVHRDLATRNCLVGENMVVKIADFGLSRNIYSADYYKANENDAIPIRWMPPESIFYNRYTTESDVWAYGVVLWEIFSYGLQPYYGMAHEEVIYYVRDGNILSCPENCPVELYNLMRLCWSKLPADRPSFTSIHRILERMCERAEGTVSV

[3] = target: Serine/threonine-protein kinase PRP4 homolog (Homo sapiens) (UniProt Q13523); assay: Inhibition of human recombinant PRP4 at 15 nM related to control ULK1
[4] = target: Wee1-like protein kinase (Homo sapiens) (UniProt P30291); assay: Inhibition of human recombinant Wee1 at 15 nM related to control ULK1
[5] = target: T2, Testis-specific serine/threonine-protein kinase 1 (Homo sapiens) (UniProt Q9BXA7); assay: Inhibition of human recombinant TSSK1 at 15 nM in presence of ATP by radiometric assay relative to control
T2 sequence (whole entry): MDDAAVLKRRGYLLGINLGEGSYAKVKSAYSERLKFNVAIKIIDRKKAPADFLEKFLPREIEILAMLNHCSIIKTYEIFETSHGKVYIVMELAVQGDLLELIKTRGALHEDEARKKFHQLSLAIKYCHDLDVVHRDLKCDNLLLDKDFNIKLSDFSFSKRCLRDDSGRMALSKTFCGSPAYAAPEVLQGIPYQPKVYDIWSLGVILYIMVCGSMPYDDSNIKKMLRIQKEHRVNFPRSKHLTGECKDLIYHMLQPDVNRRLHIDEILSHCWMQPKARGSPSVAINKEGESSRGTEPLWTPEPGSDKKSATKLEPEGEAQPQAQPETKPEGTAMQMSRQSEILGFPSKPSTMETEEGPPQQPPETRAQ

[6] = target: Tyrosine-protein kinase FRK (Homo sapiens) (UniProt P42685); assay: Inhibition of human recombinant FRK at 15 nM in presence of ATP by radiometric assay relative to control
[7] = target: Serine/threonine-protein kinase Nek7 (Homo sapiens) (UniProt Q8TDX7); assay: Inhibition of human recombinant NEK7 at 15 nM related to control ULK1
[8] = target: NT-3 growth factor receptor (Homo sapiens) (UniProt Q16288); assay: Inhibition of human recombinant TRKC at 40 nM related to control ULK1
[9] = target: Aurora kinase B (Homo sapiens) (UniProt Q96GD4); assay: Inhibition of human recombinant AurB at 40 nM related to control ULK1
Outline: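 Radiometric activity assays in a panel of 327 human recombinant kinases, each run in duplicate at one inhibitor concentration. Activity remaining is expressed as percent of vehicle control, and percent inhibition is calculated as 100% minus percent activity remaining.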

[10] = target: T3, Tyrosine-protein kinase ZAP-70 (Homo sapiens) (UniProt P43403); assay: Inhibition of human recombinant ZAP70 at 40 nM in presence of ATP by radiometric assay relative to control
T3 sequence (whole entry): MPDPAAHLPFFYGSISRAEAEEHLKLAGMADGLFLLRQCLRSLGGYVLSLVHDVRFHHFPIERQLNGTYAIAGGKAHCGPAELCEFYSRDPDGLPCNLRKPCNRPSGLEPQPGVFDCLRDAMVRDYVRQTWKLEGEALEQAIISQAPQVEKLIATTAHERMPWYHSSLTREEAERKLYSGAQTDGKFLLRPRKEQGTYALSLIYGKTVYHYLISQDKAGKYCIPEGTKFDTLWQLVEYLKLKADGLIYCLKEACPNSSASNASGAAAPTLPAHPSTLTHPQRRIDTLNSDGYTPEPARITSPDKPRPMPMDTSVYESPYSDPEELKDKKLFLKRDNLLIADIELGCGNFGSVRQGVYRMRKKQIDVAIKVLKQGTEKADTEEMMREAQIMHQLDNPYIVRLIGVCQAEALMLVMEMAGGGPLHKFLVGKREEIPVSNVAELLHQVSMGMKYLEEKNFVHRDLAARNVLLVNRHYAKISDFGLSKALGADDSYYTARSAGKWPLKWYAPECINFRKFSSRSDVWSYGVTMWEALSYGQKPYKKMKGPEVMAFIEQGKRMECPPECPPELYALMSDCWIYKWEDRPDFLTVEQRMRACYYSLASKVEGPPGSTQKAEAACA

Sequence of Serine/threonine-protein kinase Nek7 (Homo sapiens) (Q8TDX7 whole entry, looked up): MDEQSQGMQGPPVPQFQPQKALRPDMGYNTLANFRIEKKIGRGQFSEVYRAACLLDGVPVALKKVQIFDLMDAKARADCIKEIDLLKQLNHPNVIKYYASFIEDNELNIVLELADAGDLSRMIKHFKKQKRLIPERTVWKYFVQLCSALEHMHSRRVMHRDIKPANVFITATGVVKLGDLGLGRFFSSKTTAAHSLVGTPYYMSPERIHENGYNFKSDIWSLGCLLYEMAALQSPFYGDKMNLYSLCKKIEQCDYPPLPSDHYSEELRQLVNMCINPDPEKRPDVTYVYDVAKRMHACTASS
Sequence of Tyrosine-protein kinase FRK (Homo sapiens) (P42685 whole entry): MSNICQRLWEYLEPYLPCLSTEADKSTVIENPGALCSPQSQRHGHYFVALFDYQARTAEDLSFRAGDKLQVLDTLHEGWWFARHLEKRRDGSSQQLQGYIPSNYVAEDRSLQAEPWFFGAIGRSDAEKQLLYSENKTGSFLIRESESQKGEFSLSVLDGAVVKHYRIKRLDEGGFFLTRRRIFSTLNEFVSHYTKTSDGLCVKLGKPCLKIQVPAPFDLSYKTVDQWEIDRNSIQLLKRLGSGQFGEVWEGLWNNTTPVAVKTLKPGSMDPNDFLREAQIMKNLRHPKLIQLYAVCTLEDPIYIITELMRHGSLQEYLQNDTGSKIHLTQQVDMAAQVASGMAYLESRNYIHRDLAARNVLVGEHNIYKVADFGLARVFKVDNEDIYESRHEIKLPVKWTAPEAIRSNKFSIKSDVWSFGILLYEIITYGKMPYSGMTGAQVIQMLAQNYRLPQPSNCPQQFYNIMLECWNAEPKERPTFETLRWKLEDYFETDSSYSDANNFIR
Sequence of Aurora kinase B (Homo sapiens) (Q96GD4 whole entry): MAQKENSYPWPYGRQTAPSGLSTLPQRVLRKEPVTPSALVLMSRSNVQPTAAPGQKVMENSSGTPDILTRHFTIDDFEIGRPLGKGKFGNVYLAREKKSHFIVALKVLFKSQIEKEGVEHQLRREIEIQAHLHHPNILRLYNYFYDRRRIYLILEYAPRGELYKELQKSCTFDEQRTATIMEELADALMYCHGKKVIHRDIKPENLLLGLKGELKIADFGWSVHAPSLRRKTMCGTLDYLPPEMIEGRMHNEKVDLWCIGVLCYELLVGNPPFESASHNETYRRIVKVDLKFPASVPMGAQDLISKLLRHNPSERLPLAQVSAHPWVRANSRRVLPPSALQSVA
Sequence of Ephrin type-A receptor 5 (Homo sapiens) (P54756 whole entry): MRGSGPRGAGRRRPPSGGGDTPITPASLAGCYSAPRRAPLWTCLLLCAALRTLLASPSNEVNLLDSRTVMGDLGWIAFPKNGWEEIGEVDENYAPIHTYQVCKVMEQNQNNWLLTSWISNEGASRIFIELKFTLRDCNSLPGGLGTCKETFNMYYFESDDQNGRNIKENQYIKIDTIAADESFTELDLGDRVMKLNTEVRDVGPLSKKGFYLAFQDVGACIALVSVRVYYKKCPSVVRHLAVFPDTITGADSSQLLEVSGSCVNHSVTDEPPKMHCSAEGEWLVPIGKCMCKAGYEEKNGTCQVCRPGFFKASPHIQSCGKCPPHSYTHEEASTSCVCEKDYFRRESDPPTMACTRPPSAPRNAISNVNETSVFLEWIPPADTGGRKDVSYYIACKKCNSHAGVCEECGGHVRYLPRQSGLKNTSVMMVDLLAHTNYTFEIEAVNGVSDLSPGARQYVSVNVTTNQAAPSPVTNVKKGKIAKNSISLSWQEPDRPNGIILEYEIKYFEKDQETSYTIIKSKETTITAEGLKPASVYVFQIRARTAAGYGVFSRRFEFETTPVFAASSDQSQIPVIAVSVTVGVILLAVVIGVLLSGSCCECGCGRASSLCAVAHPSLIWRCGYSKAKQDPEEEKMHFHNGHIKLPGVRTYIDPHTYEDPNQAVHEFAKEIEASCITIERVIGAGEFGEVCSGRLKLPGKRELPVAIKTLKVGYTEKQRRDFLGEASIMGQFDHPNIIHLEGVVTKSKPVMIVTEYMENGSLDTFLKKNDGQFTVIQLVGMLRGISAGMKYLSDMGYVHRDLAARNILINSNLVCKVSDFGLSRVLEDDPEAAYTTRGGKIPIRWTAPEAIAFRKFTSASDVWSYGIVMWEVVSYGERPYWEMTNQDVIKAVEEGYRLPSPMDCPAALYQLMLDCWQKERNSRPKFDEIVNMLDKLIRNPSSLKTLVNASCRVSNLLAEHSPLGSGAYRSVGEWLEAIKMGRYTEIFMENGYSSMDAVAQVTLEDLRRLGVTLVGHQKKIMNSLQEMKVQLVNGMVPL
Sequence of Wee1-like protein kinase (Homo sapiens) (P30291 whole entry, looked up): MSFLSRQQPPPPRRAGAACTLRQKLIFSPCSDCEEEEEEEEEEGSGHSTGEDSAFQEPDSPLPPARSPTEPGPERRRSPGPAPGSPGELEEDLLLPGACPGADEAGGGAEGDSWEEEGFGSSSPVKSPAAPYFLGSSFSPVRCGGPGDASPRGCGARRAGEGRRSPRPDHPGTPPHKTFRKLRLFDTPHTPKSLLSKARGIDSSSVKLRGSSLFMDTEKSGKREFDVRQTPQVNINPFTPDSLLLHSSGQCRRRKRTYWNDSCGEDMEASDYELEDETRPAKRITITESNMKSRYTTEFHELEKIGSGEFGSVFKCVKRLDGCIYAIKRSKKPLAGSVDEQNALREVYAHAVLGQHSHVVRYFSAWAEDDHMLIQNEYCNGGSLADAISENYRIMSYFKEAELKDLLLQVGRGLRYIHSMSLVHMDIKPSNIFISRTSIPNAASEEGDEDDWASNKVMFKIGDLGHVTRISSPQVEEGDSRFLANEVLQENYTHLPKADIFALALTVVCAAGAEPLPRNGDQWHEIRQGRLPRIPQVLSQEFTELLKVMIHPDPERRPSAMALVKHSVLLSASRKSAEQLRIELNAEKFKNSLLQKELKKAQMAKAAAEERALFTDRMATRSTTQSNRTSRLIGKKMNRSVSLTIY
Sequence of Serine/threonine-protein kinase PRP4 homolog (Homo sapiens) (Q13523 whole entry): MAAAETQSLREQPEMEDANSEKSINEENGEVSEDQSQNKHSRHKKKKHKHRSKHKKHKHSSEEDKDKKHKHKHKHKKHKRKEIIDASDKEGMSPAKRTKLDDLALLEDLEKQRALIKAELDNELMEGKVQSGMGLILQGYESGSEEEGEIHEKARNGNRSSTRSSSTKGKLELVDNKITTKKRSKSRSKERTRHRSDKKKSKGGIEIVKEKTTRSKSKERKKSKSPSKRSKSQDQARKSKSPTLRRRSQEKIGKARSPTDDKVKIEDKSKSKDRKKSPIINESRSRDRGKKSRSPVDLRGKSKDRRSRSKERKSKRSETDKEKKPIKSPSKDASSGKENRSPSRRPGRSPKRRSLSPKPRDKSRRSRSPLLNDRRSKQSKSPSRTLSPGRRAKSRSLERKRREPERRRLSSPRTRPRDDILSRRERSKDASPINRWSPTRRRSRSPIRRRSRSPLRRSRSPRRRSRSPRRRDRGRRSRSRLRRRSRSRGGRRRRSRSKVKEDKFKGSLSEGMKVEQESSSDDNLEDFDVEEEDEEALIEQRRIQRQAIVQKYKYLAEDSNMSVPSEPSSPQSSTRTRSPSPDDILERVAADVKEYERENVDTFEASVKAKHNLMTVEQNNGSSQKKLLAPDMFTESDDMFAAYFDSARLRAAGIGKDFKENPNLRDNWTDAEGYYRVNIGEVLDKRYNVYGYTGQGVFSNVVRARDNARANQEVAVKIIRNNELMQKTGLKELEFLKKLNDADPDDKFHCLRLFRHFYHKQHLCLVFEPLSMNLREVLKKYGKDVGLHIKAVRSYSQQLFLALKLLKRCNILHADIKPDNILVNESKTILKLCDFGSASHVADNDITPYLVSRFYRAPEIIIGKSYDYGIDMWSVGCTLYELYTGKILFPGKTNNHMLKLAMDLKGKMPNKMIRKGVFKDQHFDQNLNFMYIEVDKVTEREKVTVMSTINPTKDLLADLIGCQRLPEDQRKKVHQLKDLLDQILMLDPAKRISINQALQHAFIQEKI
Sequence of NT-3 growth factor receptor (Homo sapiens) (Q16288 32-839 limits assumed): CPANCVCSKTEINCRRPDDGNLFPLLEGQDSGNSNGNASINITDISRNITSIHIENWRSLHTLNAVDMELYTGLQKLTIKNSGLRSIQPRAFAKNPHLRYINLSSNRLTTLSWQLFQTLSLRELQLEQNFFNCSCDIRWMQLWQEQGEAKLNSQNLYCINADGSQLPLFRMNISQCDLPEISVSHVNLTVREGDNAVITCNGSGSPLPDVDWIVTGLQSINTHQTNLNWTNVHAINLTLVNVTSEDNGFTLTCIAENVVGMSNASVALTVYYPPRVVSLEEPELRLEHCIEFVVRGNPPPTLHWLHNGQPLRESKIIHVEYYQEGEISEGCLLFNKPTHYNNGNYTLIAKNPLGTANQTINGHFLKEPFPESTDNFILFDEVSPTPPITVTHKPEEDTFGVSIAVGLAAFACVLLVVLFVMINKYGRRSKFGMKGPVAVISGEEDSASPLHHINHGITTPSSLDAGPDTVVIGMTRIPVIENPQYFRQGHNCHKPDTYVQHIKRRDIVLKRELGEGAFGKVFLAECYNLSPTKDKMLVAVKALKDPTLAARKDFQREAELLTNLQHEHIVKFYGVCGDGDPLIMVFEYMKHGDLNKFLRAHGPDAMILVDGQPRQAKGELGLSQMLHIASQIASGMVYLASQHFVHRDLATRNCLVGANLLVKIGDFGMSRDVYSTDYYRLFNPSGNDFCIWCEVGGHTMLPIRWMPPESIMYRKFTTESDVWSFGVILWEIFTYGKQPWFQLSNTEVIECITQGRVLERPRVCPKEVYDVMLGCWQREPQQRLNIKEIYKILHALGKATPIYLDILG

fold change (FC) [1]: 0.26
Compound: CNC(=O)c1ccccc1Oc1nc(Nc2cc(OC)c(OC)c(OC)c2)ncc1Br

inhibition [2]: 0% | fold change (FC) [3]: 0.07 | fold change (FC) [4]: 0.17 | inhibition [5]: 23% | inhibition [6]: 13% | fold change (FC) [7]: 0
Compound: CC(C)[C@H](NC(=O)c1cc(-c2cnn3cc(-c4ccc(OCCN5CCCCC5)cc4)cnc23)cs1)C(F)(F)F

fold change (FC) [8]: 0 | fold change (FC) [9]: 0.67 | inhibition [10]: 0%
Compound: O=C(N[C@@H](C1CC1)C(F)(F)F)c1cc(-c2cnn3cc(-c4ccc(F)cc4)cnc23)cs1
